# Published values gathered from unrelated publications.
# Target: Delta-type opioid receptor (OPRD1, Homo sapiens, UniProt P41143)
SMILES,assay,setting,Ki
CCCC[C@@H](NC(=O)[C@@H](N)Cc1c(C)cc(O)cc1C)C(=O)NCC(=O)N[C@@H](Cc1ccc(F)cc1)C(=O)N(C)CCC[C@@]1(c2ccc(F)cc2)OCc2cc(C#N)ccc21,cell-free assay,,0.8 nM
Oc1ccc2c3c1O[C@H]1c4ncc(-c5ccccc5)cc4C[C@@]4(OCCCc5cccnc5)[C@@H](C2)N(CC2CC2)CC[C@]314,"ligand displacement, radioligand",cell membranes,5.89 nM
CN(C)C1(CNC(=O)/N=N/c2ccc(F)cc2)CCCCC1,cell-free assay,,12000 nM
CCCCCCCCCCCCCCCC(=O)O,"ligand displacement, radioligand",cell membranes,5100 nM
COc1ccsc1CNCC[C@@]1(c2ccccn2)CCOC2(CCCC2)C1,cell-free assay,,1400 nM
CCCO[C@@]12Cc3cc(-c4ccccc4)cnc3[C@@H]3Oc4c(O)ccc5c4[C@@]31CCN(CC1CC1)[C@@H]2C5,"ligand displacement, radioligand",cell membranes,7.48 nM
Cc1cc(O)cc(C)c1C[C@H](N)C(=O)N1Cc2ccccc2C[C@H]1C(=O)NCC(=O)NCc1ccc(Cl)cc1,"ligand displacement, radioligand",cell membranes,0.26 nM
C[C@@H](NC(=O)C[C@@H](N)Cc1ccc(O)cc1)C(=O)NCC(=O)N[C@@H](Cc1ccccc1)C(=O)NNC(=O)[C@H](Cc1ccccc1)NC(=O)CNC(=O)[C@@H](C)NC(=O)C[C@@H](N)Cc1ccc(O)cc1,"ligand displacement, radioligand",,480 nM
Cc1cc(O)cc(C)c1C[C@H](N)C(=O)N1Cc2ccccc2CC1C(=O)NCC(=O)NC(Cc1ccc(Cl)cc1)C(=O)N(C)CCC[C@@]1(c2ccc(F)cc2)OCc2cc(C#N)ccc21 (stereo in doubt),cell-free assay,,20 nM
Cc1cc(O)cc(C)c1C[C@H](N)C(=O)N1Cc2ccccc2C[C@H]1C(=O)NCC(=O)NC(c1ccccc1)c1ccccc1,"ligand displacement, radioligand",cell membranes,0.94 nM
CCCC[C@@H](NC(=O)[C@@H](N)Cc1ccc(O)cc1)C(=O)NCC(=O)N[C@@H](Cc1ccc(F)cc1)C(=O)N(C)CCC[C@@]1(c2ccc(F)cc2)OCc2cc(C#N)ccc21,cell-free assay,,1.4 nM
Cc1cc(O)cc(C)c1C[C@H](N)C(=O)N1Cc2ccccc2C[C@@H]1C(=O)NCC(=O)NCc1ccccc1,"ligand displacement, radioligand",cell membranes,3.2 nM
